Measurements published in ChEMBL document CHEMBL5030505, “Assessment of NR4A Ligands That Directly Bind and Modulate the Orphan Nuclear Receptor Nurr1” (J Med Chem, 2020).
Active and inactive are the calls of the source. No cut-off for these calls is given here.

How the values were obtained:
Assay type in all cases: cell-based
SK-N-BE(2) = test: Cytotoxicity in human SKNBE2 cells assessed as reduction in cell viability at 1.55 to 15 uM incubated for 18 hrs by Cell Titer-Glo assay; conditions: dose 1.55-15 µM
How it was run: (§1)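 Cells seeded 1.5 million per 10-cm dish; next day replated at 10,000 cells/well in 384-well format, 4 h, then ligand or vehicle (water, ethanol or DMSO by ligand) added in quadruplicate for 18 h; viability read by CellTiter-Glo luminescence. Mean ± s.e.m. (n=4), generally 2 independent experiments; one-way ANOVA versus vehicle.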

PC-12 [1] = test: Cytotoxicity in rat PC-12 cells assessed as reduction in cell viability at 1.55 to 15 uM incubated for 18 hrs by Cell Titer-Glo assay; conditions: pc-12, 18 h, dose 1.55-15 µM; how it was run: as §1
HEK-293T = test: Cytotoxicity in human HEK293T cells assessed as reduction in cell viability at 1.55 to 15 uM incubated for 18 hrs by Cell Titer-Glo assay; conditions: dose 1.55-15 µM; how it was run: as §1
SKNBE2 = test: Modulation of Gal4-fused VP16 expressed in SKNBE(2) cells co-transfected with UAS repoter gene assessed as decrease in luciferase activity at 1.55 to 15 uM incubated for 18 hrs by luciferase reporter gene assay; conditions: Human alphaherpesvirus 2, filed as modulator, dose 1.55-15 µM
How it was run: (§2)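 Constitutive control: cells transfected (Lipofectamine 2000) with Gal4-VP16 expression plasmid (2 μg) plus 5xUAS-luciferase reporter (2 μg), 18 h; replated 10,000 cells/well, 4 h; ligand or vehicle in quadruplicate for 18 h; luciferase read by Britelite Plus; signal as fold change over vehicle-treated cells. Mean ± s.e.m. (n=4); one-way ANOVA versus vehicle.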

PC-12 [2] = test: Modulation of Gal4-fused VP16 expressed in PC12 cells co-transfected with UAS repoter gene assessed as decrease in luciferase activity at 1.55 to 15 uM incubated for 18 hrs by luciferase reporter gene assay; conditions: Human alphaherpesvirus 2, filed as modulator, dose 1.55-15 µM; how it was run: as §2
HEK293T = test: Modulation of Gal4-fused VP16 expressed in HEK293T cells co-transfected with UAS repoter gene assessed as decrease in luciferase activity at 1.55 to 15 uM incubated for 18 hrs by luciferase reporter gene assay; conditions: Human alphaherpesvirus 2, filed as modulator, dose 1.55-15 µM; how it was run: as §2
[3] = biological target: Nuclear receptor subfamily 4 group A member 2 (Homo sapiens) (UniProt P43354); test: Modulation of full length human Nurr1 expressed in PC-12 cells co-transfected with luciferase reporter plasmid harboring NBRE response element assessed as decrease in luciferase activity at 1.55 to 15 uM incubated for 18 hrs by luciferase reporter gene assay; conditions: filed as modulator, dose 1.55-15 µM
How it was run: (§3)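 Cells transfected (Lipofectamine 2000, 18 h) with full-length Nurr1 expression plasmid (2 μg) and 3xNBRE- or 3xNurRE-luciferase reporter (6 μg), no internal control normalisation; replated 10,000 cells/well, 4 h; ligand or vehicle in quadruplicate for 18 h; Britelite Plus luminescence as fold change over vehicle. Mean ± s.e.m. (n=4); one-way ANOVA versus vehicle.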

[4] = biological target: Nuclear receptor subfamily 4 group A member 2 (Homo sapiens) (UniProt P43354); test: Modulation of full length human Nurr1 expressed in […] cells co-transfected with luciferase reporter plasmid harboring NurRE response element assessed as decrease in luciferase activity at 1.55 to 15 uM incubated for 18 hrs by luciferase reporter gene assay; conditions: SKNBE2, filed as modulator, dose 1.55-15 µM; how it was run: as §3
[5] = biological target: Nuclear receptor subfamily 4 group A member 2 (Homo sapiens) (UniProt P43354); test: Modulation of full length human Nurr1 expressed in […] cells co-transfected with luciferase reporter plasmid harboring NBRE response element assessed as decrease in luciferase activity at 1.55 to 15 uM incubated for 18 hrs by luciferase reporter gene assay; conditions: SKNBE2, filed as modulator, dose 1.55-15 µM; how it was run: as §3
[6] = biological target: Nuclear receptor subfamily 4 group A member 2 (Homo sapiens) (UniProt P43354); test: Modulation of full length human Nurr1 expressed in HEK293T cells co-transfected with luciferase reporter plasmid harboring NurRE response element assessed as decrease in luciferase activity at 1.55 to 15 uM incubated for 18 hrs by luciferase reporter gene assay; conditions: filed as modulator, dose 1.55-15 µM; how it was run: as §3
[7] = biological target: Nuclear receptor subfamily 4 group A member 2 (Homo sapiens) (UniProt P43354); test: Modulation of full length human Nurr1 expressed in HEK293T cells co-transfected with luciferase reporter plasmid harboring NBRE response element assessed as decrease in luciferase activity at 1.55 to 15 uM incubated for 18 hrs by luciferase reporter gene assay; conditions: filed as modulator, dose 1.55-15 µM; how it was run: as §3

Chain of Nuclear receptor subfamily 4 group A member 2 (Homo sapiens) (P43354 whole entry): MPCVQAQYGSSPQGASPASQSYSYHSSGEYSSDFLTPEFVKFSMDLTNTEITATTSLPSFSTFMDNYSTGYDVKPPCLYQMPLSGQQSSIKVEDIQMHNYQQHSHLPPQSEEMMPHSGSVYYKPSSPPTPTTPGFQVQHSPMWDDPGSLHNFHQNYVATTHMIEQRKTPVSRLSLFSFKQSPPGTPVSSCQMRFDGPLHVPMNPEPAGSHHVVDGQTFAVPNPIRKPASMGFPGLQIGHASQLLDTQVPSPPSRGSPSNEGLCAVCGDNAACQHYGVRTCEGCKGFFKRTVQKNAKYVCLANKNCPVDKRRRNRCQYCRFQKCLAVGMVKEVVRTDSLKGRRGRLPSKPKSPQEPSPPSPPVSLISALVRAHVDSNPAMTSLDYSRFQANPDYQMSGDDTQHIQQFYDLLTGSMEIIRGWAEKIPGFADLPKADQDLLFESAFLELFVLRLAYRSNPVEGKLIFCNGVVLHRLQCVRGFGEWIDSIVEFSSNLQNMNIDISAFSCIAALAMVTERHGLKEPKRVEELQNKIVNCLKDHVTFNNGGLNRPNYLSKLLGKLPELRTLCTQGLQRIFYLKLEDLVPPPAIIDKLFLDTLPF

With `CC[C@@]1(O)C(=O)OCc2c1cc1n(c2=O)Cc2cc3ccccc3nc2-1` [CAMPTOTHECIN] the Activity (SK-N-BE(2)) was “Toxic”, the Activity (PC-12 [1]) was “Toxic” and the Activity (HEK-293T) was “Toxic”. For the same molecule, the Activity (SKNBE2) was “Active”, the Activity (PC-12 [2]) was “Active” and the Activity (HEK293T) was “Active”. For the same molecule, the Activity [3] was “Active”, the Activity [4] was “Active” and the Activity [5] was “Active”. For the same molecule, the Activity [6] was “Active” and the Activity [7] was “Active”.
